test: Toxicity liver stage against HepG2, at 10uM; type: cell-based; design: test concentration 10 uM, cell line HepG2-A16-CD81EGFP; conditions: human, HepG2-A16-CD81EGFP cells; read-out: INHIBITION
In short: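 Uninfected HepG2-A16-CD81EGFP cells, 3 × 10^3 per well, 1536-well, plated on prespotted compound at 10 μM final, parasite-free screening media added to match infected plates; puromycin 10 μM positive, DMSO 0.5% negative; run in parallel with 48 h PbLuc assay at 37 °C, 5% CO2; viability by CellTiter-Glo luminescence, normalized to controls.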

SMILES | cytotoxicity at 10 µM [%]
COCCCN(Cc1ccccn1)S(=O)(=O)N(C)C | 12
O=C(NC[C@H]1C[C@@H]2CCN1C[C@@H]2CN1CCCCC1)Nc1ccsc1 | -1.31
C=C(C)Cn1c(=O)nc(N)c2c(-c3ccc(OC)cc3)csc21 | -26
O=C(CCc1ccc(-n2cnnn2)cc1)Nc1ccncc1 | -11.2
COC(=O)CSc1nnc2[nH]c(=O)c3c(n12)CCCC3 | -99.8
O=C(NC1CC(=O)N(C2CC2)C1)c1ccc(Cl)s1 (centres undefined) | 9.05
Fc1cnc(N2CCCn3c(nnc3Cn3cccn3)C2)nc1 | 4.53
CCOc1ccc(CCC(=O)N2CC[C@H]3C(=O)NCCO[C@H]3C2)cc1 | 12.1
CCOC1CC2(CCN(Cc3cnn(C)c3)CC2)c2ccc(C)cc21 (centres undefined) | 4.62
CN1C[C@@H]2CN(C(=O)C3CCOC3)C[C@@H]2C1=O (some centres undefined) | -127
Cc1nccc([C@H]2C[C@@H]3CCN(S(C)(=O)=O)C[C@H]3O2)n1 | -0.522
CCCS(=O)(=O)N1C[C@@H](c2nc(C)no2)C[C@H]2OCC[C@H]21 | -130
c1cncc(CN2CCc3c(CNc4nccs4)n[nH]c3C2)c1 | 1.04
Cc1cccc(C(=O)N2CCn3cnc(COCC4CC4)c3C2)c1 | 14
NC(=O)c1c(NC(=O)CCCC(=O)O)sc2c1CCc1ccccc1-2 | -1.25
Cc1noc2nc3c(c(C(=O)/N=c4\[nH]ncs4)c12)CCC3 | -0.493
O=C(C1CC1)N1CC[C@H](O)[C@@H]1Cc1ccccc1 | 1.93
Cc1nc(N)cc(C2(C)CCCNC2)n1 (centres undefined) | 1.36
Cc1ccccc1C(=O)N1C[C@@H](O)[C@H](N2CCOCC2)C1 | 9.3
CN1CCC(c2cnc(NCc3nccn3C)cn2)CC1 | -5.91
CN1CCOC(C)(C(=O)N2CCN(C3CCCC3)CC2)C1 (centres undefined) | -25.8
Cc1ccnn1CCC(=O)N1CCC(c2cnccn2)CC1 | -26.1

SMILES | cytotoxicity at 10 µM [%]
Cc1ccc([C@@]2(O)CC[C@@H]3CN(S(=O)(=O)c4cn(C)nc4C)C[C@@H]32)cc1 | -16.2
O=C(CCCn1cccn1)N1C[C@@H](O)[C@H](Oc2cccc(F)c2)C1 | 5.75
Cc1ccc(S(=O)(=O)N2CCC(c3n[nH]cc3C)C2)cc1 (centres undefined) | -14.3
COc1cccc(N2CCN(C(=O)c3ccc(=O)n(C)c3)CC2)c1 | -7.81
COc1ccc(OC)c(S(=O)(=O)NC(=O)C(C)OC)c1 (centres undefined) | -1.2
COc1ccc(S(=O)(=O)NC(=O)C(C)OC)c(OC)c1 (centres undefined) | -6.67
O=C(NCCc1nncn1C1CC1)C1(c2ccccc2)CCC1 | 5.36
CN1CCC(N(Cc2ccccc2)C(=O)c2ccn3cncc3c2)CC1 | 5.68
CCC(C)NC(=O)CS(=O)(=O)Cc1cc(Cl)ccc1OC (centres undefined) | 10.8
COc1cc(NCCNC(=O)c2ccc3[nH]ccc3c2)cc(OC)c1 | 6.44
COc1cccc2c1N(CC(=O)Nc1ccc(Cl)cn1)CCC2 | 64.9
CN(C)c1cccc(C(=O)Nc2cnn(Cc3ccncc3)c2)c1 | -9.19
CCC(CNC(=O)c1ccc(C(N)=O)cc1)Oc1cccc(F)c1 (centres undefined) | -39.5
O=C(NCc1nc(C2CC2)no1)N1CCOC(c2ccccc2)C1 (centres undefined) | -45.2
OCC1CCCCN1Cc1nc(Cc2ccccc2)no1 (centres undefined) | 5.13
CN(Cc1ccccn1)C(=O)c1ccc2c(c1O)OC(C)(C)C2 | -11.8
CN(Cc1ccc([S+](C)[O-])cc1)c1ccc(Cl)cn1 (centres undefined) | 8.97
Cc1noc(C)c1C(C)C(=O)N1CCCN(C)c2ccc(Cl)cc21 (centres undefined) | 3.89
CCOc1cccnc1C(=O)N1CCC(c2ccccc2OC)C1 (centres undefined) | 7.71
CCc1ccc(C(=O)Nc2cc(N3CCNC3=O)ccc2Cl)o1 | 6.03
Cn1cc(NC(=O)c2cc[nH]n2)cc(Cl)c1=O | -18.3
CN1CCN(Cc2ccccc2CNC(=O)c2ccc(Br)cc2)CC1 | 4.44

SMILES | cytotoxicity at 10 µM [%]
CN(C)CC(=O)N1CCc2sc(C(=O)N3CCN(C)CC3)cc21 | -104
CCN(C(=O)c1ccc2nnc(C3CCN(S(C)(=O)=O)C3)n2c1)C(C)C (centres undefined) | -110
CC(C)c1cc(NC(CO)CO)n2nccc2n1 | 6.33
Cc1nn(C)c2nc(N3CCCCC3c3cccnc3)sc12 (centres undefined) | -6.9
Cc1cc2nc(C(C)C)cc(N(C)CC3CCCN3C)n2n1 (centres undefined) | 8.49
COc1ccc(CNC(=O)Cc2csc(C(C)=O)c2)cc1 | 4.95
COc1ccc(F)c(CN2CCCC(O)(CNCc3ncc[nH]3)C2=O)c1 (centres undefined) | 5.87
CCC[C@H]1CN(Cc2ccc(N(C)C)nc2)C[C@@H]1NC(=O)CSC | 7.78
Cc1ccc(Cl)cc1-n1nnnc1C1(N2CCCC2)CCCC1 | 1.18
CCNC(=O)C1CCN(c2cc(-c3ccccc3)nc3ccnn23)C1 (centres undefined) | -16.9
Cc1ncsc1C(=O)N1CCn2nc(CN3CCSCC3)cc2C1 | -51
c1ccc(CCN2CCN(c3ncnc4[nH]ccc34)CC2)cc1 | 5.09
Cc1nc(C(=O)N2CCN(c3ncccn3)[C@@H]3CS(=O)(=O)C[C@@H]32)cs1 | 6.12
OC1(CN2CCCC2)COCCN(c2noc(-c3ccccc3)n2)C1 (centres undefined) | 0.726
CCn1nccc1S(=O)(=O)N1CCC2(CCCN(C(C)C)C2=O)C1 (centres undefined) | -10.9
Cc1ccccc1N1CCN(C(=O)c2ncc(F)cc2F)C(C)C1 (centres undefined) | 11.4
COc1ccc(N2CCC(N3C[C@H](NC(C)=O)[C@@H](C(C)C)C3)CC2)cc1 | -9.92
Cc1cc(NC(C)Cn2cccn2)n2nccc2n1 (centres undefined) | 1.99
CC(C)Oc1ccc(Cl)c(C(=O)N2CCN(CCO)CC2)n1 | -3.82
CCn1cc(CN2CCCN(C(=O)CCc3ccccc3)CC2)cn1 | -7.9
O=C(c1ccc2[nH]nnc2c1)N1CCC(Nc2cccnn2)CC1 | -1.49
O=C1COc2ccc(C(=O)NS(=O)(=O)c3cc(F)ccc3F)cc2N1 | -4.92

SMILES | cytotoxicity at 10 µM [%]
COc1ccccc1OCCC(=O)N1CCCC1Cn1cccn1 (centres undefined) | -5.19
COc1ccc(C(=O)N(Cc2cnn(C)c2)C(C)C)cc1OC(F)F | -5.17
CCOc1cc(C(=O)N2CCCC(c3noc(C)n3)C2)ccc1OC (centres undefined) | -3.33
Cn1ccnc1C(NCc1ccccc1)c1ccc(F)cc1 (centres undefined) | 0.573
O=C1NCCN1C1CCCN(Cc2coc(-c3cccs3)n2)C1 (centres undefined) | -4.39
Cc1ccc(-n2nnc(C(=O)NCC3(CO)CC3)c2C2CC2)cc1 | -4.43
Cc1cnc(CN2CCOC(Cn3nc(C)cc3C)C2)cn1 (centres undefined) | -2.81
CN(Cc1csc(-c2cnn(C)c2)n1)CC1CCN(CCO)CC1 | 7.77
Cn1cnc2c1CCN(Cc1csc(C3CCCCC3)n1)C2 | -3.36
Cc1ccc(OCC(O)CN2CCC(Cn3cc(C)cn3)CC2)cc1 (centres undefined) | -3.17
CC(OCc1ccccc1)C(=O)NCc1ccc(N(C)C)cc1 (centres undefined) | -12
CCc1nnc2n1CCN(C(=O)c1cc3cc(F)ccc3[nH]1)C2 | -9.52
c1ccc(Cn2cc(CNCC3CCCN3c3cccnn3)cn2)cc1 (centres undefined) | -4.03
CCN1CCOC(CNCc2ccccn2)C1 (centres undefined) | -9.09
CN(Cc1ccsc1)C(=O)c1cc2c([nH]c1=O)CCCC2=O | -6.88
Cc1nc(N2CCN(C(=O)c3ccc(O)cc3)CC2)c2cnn(C)c2n1 | -4.91
Cc1ccc(NC(=O)C2CSCN2C(=O)c2cnccn2)c(C)c1 (centres undefined) | -8.6
CN1CCCC1CNC(=O)CCCOCc1ccccc1 (centres undefined) | -5.59
COc1c(CNC(c2ccc(F)cc2)C(C)(C)C)c(C)nn1C (centres undefined) | 0.0161
CCN(Cc1ccc2c(c1)OCO2)C(=O)CCc1c(C)nc(C)[nH]c1=O | -4.61
Cc1cc2n(n1)CC(CNCc1ccc(-n3cccn3)nc1)CN2 (centres undefined) | -10.5
Cc1cc(C)cc(OCC(=O)NC2CCN(S(C)(=O)=O)CC2)c1 | -5.72

SMILES | cytotoxicity at 10 µM [%]
CCc1nc(CN2CCCN(C(=O)c3cn[nH]c3CC)CC2)cs1 | -7.21
CN(C)Cc1cnc(C2CCN(C(=O)c3ccccc3F)C2)[nH]1 (centres undefined) | 0.578
O=S(=O)(C1CC1)N1CC[C@@H]2[C@@H]1CCN2Cc1cccs1 | 5.77
CS(=O)(=O)N1C[C@H]2CCC[C@@]2(COc2ccccn2)C1 | 1.13
NCC1[C@H]2CN(CCc3ccccc3)C[C@@H]12 (some centres undefined) | 5.22
CS(=O)(=O)NCc1cnc2n1CCN(Cc1ccoc1)CC2 | -4.1
CN(C)CCO[C@H]1CN(Cc2ccc3c(c2)OCO3)[C@@H]2COC[C@H]12 | -5.5
CN(Cc1ccccn1)C1CC2(CCN(Cc3cccnc3)CC2)C1 | 0.925
CO[C@H]1CN(Cc2ccc(C)o2)[C@@H]2CCCO[C@H]12 | -144
COCc1nnc2n1CCN(Cc1ccoc1)C2 | -2.56
COCC(=O)N1CCC2(CC1)COC(COCc1ccccn1)C2 (centres undefined) | -128
CN(C)CCOCC1CN(Cc2ccc(F)cc2)Cc2nnn(C)c21 (centres undefined) | 4.59
CN(C)CCN1CCC2(CCCN(C(=O)C3CCC3)C2)CC1 | 4.38
Cn1cc(CN2C[C@@H]3COC[C@]3(COCC3CC3)C2)cn1 | -112
O=C(Cc1ccccn1)N1CCN2C[C@H](Oc3cccc(F)c3)C[C@H]2C1 | 3.94
OCCN1CCC2(CC1)CC(NCc1ccccn1)c1ccccc1O2 (centres undefined) | 0.98
Cn1ccnc1CN1CCC2(CC1)CN(Cc1ccccc1)C(=O)CO2 | -3.99
COc1cccc(-c2cc(C3=NC(=CN4CCN(C)CC4)NO3)[nH]n2)c1 | -7.54
OCC1N(Cc2ccco2)C2CCC1(O)CC2 (centres undefined) | 3.1
O=C1[C@@H]2CC[C@@H](CN(C3CCOCC3)C2)N1Cc1cscn1 | -7.15
Cn1c(=NC(=O)CSCC(=O)Nc2nccs2)sc2ccccc21 | -1.81

From ChEMBL document CHEMBL4513216, “Probing the Open Global Health Chemical Diversity Library for Multistage-Active Starting Points for Next-Generation Antimalarials” (ACS Infect Dis, 2020)
